Assay results of several laboratories.
Protocols differ between the studies behind these lines.
CDK17: Cyclin-dependent kinase 17 (CDK17, Homo sapiens, UniProt Q00537)

Cn1c2c(Cl)c(Cl)ccc2c2cc[nH]c(=O)c21
ΔTm (CDK17; thermal stability, DSF; 10 µM): -0.4 °C

C[C@@H](c1cccc(C#N)c1)n1cc(Cl)cc(C(N)=O)c1=N
remaining binding (CDK17; cell-free assay, competition with immobilised ligand; 1 µM): 84%

c1ccc(CNc2nc(N3CCOc4ccccc43)nc3c2CCCC3)cc1
inhibition (CDK17; target engagement in cells, inhibitor, chemoproteomics; 20 mM): -12.4%

CN(CCCC(F)(F)F)c1nccc(-c2cnn3ncccc23)n1
remaining binding (CDK17; binding; 1 µM): 90%

CCN1CCC2(CC1)NC(=O)c1c(c3ccc(Cl)c(Cl)c3n1C)C2C#N (racemic)
ΔTm (CDK17; thermal stability, DSF; 10 µM): 0 °C

CC(C)CC(=O)N1CCc2nc(-c3ccc(Br)cc3)nc(N(C)Cc3ccccc3)c2C1
remaining binding (CDK17; cell-free assay, competition with immobilised ligand; 0.1 µM): 100%

Nc1ncnc2occ(-c3ccc(NC(=O)Nc4cc(C(F)(F)F)ccc4F)cc3)c12
remaining signal (CDK17; cell-free assay, inhibitor; 20 µM): 0.4%

O=C(Nc1cnn(-c2csc(C(=O)NC3COC3)c2)c1)Nc1c(F)cccc1Cl
remaining activity (Cyclin-dependent kinase 17, with cyclin Y (CDK17, Homo sapiens, UniProt Q00537); enzyme activity, inhibitor; 5 µM): 96%

Cn1c2c(c3ccccc31)C(C#N)C(C)(C)NC2=O (stereo not drawn)
ΔTm (CDK17; thermal stability, DSF; 10 µM): 0 °C

COc1ccc2cc(OCC3(C(=O)O)CN(C(=O)c4ccc(F)cc4)C3)ccc2c1
remaining binding (CDK17; cell-free assay, competition with immobilised ligand; 1 µM): 100%

CCC1(CC)NC(=O)c2c(c3ccc(Cl)c(Cl)c3n2C)C1C#N (stereo not drawn)
ΔTm (CDK17; thermal stability, DSF; 10 µM): 0.7 °C

CCCCNc1ncc2c(-c3ccc(F)cc3)nn(C[C@H]3CC[C@H](N)CC3)c2n1
inhibition (CDK17; target engagement in cells, inhibitor, chemoproteomics; 20 mM): 41.7%
